The source of these data is ChEMBL document CHEMBL4118248, “Small Molecule Proprotein Convertase Subtilisin/Kexin Type 9 (PCSK9) Inhibitors: Hit to Lead Optimization of Systemic Agents” (J Med Chem, 2018).

Series [1] has as its system Rattus norvegicus. The experiment in a line: Toxicity in Crl:CD(SD) rat assessed as decrease in total erythroid cells at 50 mg/kg/day, po daily via gavage for 14 days measured on day 15 post last dose relative to control. The format is organism-based. Particulars: in vivo, 336 h. On the set-up: scale not given: the % may be the effect or the level left.
Series [2] concerns Rattus norvegicus. The experiment in a line: Toxicity in Crl:CD(SD) rat at 15 mg/kg/day, po daily via gavage for 14 days. As to conditions: in vivo, 336 h. In kind it is organism-based.
For series [3], the system named is Rattus norvegicus. As to the kind of experiment: Toxicity in Crl:CD(SD) rat assessed as decrease in total T cells at 50 mg/kg/day, po daily via gavage for 14 days measured on day 15 post last dose relative to control. Further details: scale not given: the % may be the effect or the level left. As to conditions: in vivo, 336 h. The format is organism-based.
For series [4], the system named is Rattus norvegicus. As to the kind of experiment: Toxicity in Crl:CD(SD) rat assessed as decrease in hematocrit and hemoglobin level at 50 mg/kg/day, po daily via gavage for 14 days measured on day 15 post last dose relative to control. In kind it is organism-based. Further details: scale not given: the % may be the effect or the level left. As to conditions: in vivo, 336 h.

A short description of series [5]: Apparent permeability in RRCK cells. In kind it is ADME, cell-based, Canis lupus familiaris, MDCKII-LE. As to conditions: dog, MDCK. An outline of the steps: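 Passive permeability measured in RRCK cells, a modified Madin-Darby canine kidney line; Papp reported in 10^-6 cm/s.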
Series [6] can be described thus: Intrinsic clearance in rat liver microsomes. The format is ADME, microsome. Particulars: read-out: CLH.
The target in the next series is 80S Ribosome. As to the kind of experiment: Binding affinity to 80S ribosome in human HuH7 cells assessed as inhibition of PCSK9 mRNA translation after overnight incubation by ELISA. Particulars: huh-7. The format is cell-based. An outline of the steps: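 Huh7 cells kept in high-glucose DMEM, 10% BSA-free FBS, 2 mM L-glutamine, pen/strep at 37 °C, 5% CO2. Plated 7,500/well with compound or vehicle and incubated overnight (16-20 h). Secreted PCSK9 in the medium read by AlphaLISA: two antibodies to different mature-PCSK9 epitopes, biotinylated antibody 3 nM final, acceptor beads 10 µg/mL, 0.5 h rt; streptavidin donor beads 40 µg/mL, 1 h rt.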
A general note: In an ELISA, binding on a coated surface is turned into a signal by an enzyme label.

A short description of series [7]: Lipophilicity, log D of the compound by shake flask method. The format is physicochemical. As to conditions: octanol/water. An outline of the steps:
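LogD measured by the shake-flask method.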

A short description of series [8]: Permeability from basolateral to apical side in MDCK cells harboring MDR1. Particulars: dog, read-out: permeability. In kind it is ADME, cell-based, Canis lupus familiaris. An outline of the steps:
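Bidirectional permeability across MDR1-transfected MDCK monolayers, apical-to-basolateral and basolateral-to-apical; Papp reported in 10^-6 cm/s.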

Series [9] has as its system Rattus norvegicus. The experiment in a line: Reduction in total cholesterol level in Crl:CD(SD) rat at 50 mg/kg/day, po daily via gavage for 14 days measured on day 15 post last dose relative to control. In kind it is functional. On the set-up: scale not given: the % may be the effect or the level left.
The next series relates to Bone marrow cell. As to the kind of experiment: Cytotoxicity against rat bone marrow cells assessed as reduction in cell viability after 72 hrs by CellTiter-Glo assay. In kind it is cell-based. (In general: Cellular ATP, detected with luciferase, serves as a proxy for viable cell number.)

On to `O=C(c1ccc(-n2nnc3cccnc32)cc1)N(c1ncccc1Cl)[C@@H]1CCCNC1`, for which the Activity with Rattus norvegicus [1] is 46%; in the series with Rattus norvegicus [3], 54%; with Rattus norvegicus [4], 9 to 10%; in the series with Rattus norvegicus [9], 30%. The NOAEL with Rattus norvegicus [2] is 478 nM. The Papp in series [5] was found to be 15 ×10⁻⁶ cm/s. For the same compound, the microsomal CLint in series [6] was 18.2 µL/min/mg. The IC50 was 0.82 µM at 80S Ribosome and 1.2 to 2.9 µM in the series on Bone marrow cell. The compound further came in with a logD in series [7] of 0.8. In series [8], the Papp B→A is 20.6 ×10⁻⁶ cm/s.

As usually defined, the NOAEL is the highest dose or exposure tested at which no adverse effect was seen. What is called Papp is the rate of passage across a membrane or cell layer, normalised by area and donor concentration. The term IC50 denotes the point on the concentration scale where inhibition reaches its midpoint. The logD is the decadic logarithm of the distribution of all forms, ionised or not, between an organic phase and buffer at a given pH.
